In ChEMBL document CHEMBL5058577, “EUbOPEN Chemogenomics Library 2 (Multiplex)” (2022):

Test system: HEK-293T
Experiment: Multiplex assay against HEK293T
Type: toxicity, cell-based
Settings: human
Method in brief: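 Cells stained live at seeding with Hoechst33342, BioTracker Green Microtubule Cytoskeleton Dye, MitoTracker Red and Annexin V Alexa Fluor 680 were imaged on a CQ1 microscope at 37°C and 5% CO2 after compound addition. Their classification by CellPathfinder machine-learning gating ran from Hoechst high-intensity objects versus normal cells, to healthy, pyknosed or fragmented nuclei among normal cells, to mitotic or apoptotic among pyknosed cells. Tubulin, mitochondrial-mass and membrane-permeability phenotypes are per cents of healthy-nucleus cells.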

[1] = 12 h, 1 µM, compound concentration 1 uM, replicate 1
[2] = 12 h, 1 µM, compound concentration 1 uM, replicate 2
[3] = 12 h, 10 µM, compound concentration 10 uM, replicate 1
[4] = 12 h, 10 µM, compound concentration 10 uM, replicate 2
[5] = 24 h, 1 µM, compound concentration 1 uM, replicate 1
[6] = 24 h, 1 µM, compound concentration 1 uM, replicate 2
[7] = 24 h, 10 µM, compound concentration 10 uM, replicate 1
[8] = 24 h, 10 µM, compound concentration 10 uM, replicate 2
[9] = 48 h, 1 µM, compound concentration 1 uM, replicate 1
[10] = 48 h, 1 µM, compound concentration 1 uM, replicate 2
[11] = 48 h, 10 µM, compound concentration 10 uM, replicate 1
[12] = 48 h, 10 µM, compound concentration 10 uM, replicate 2

## CC(/C=C1\SC(=S)N(CCCC(=O)Nc2ccc(C(=O)O)c(O)c2)C1=O)=C\c1ccccc1
[1]
  Population Apoptotic (%): 34%
  Population Fragmented Nuclei (%): 6%
  Population Healthy Nuclei (%): 81%
  Population Hoechst High Intensity Objects (%): 6%
  Population Membrane Permeable-Phenotype (%): 0%
  Population Mitochondria Different-Phenotype (%): 41%
  Population Mitotic Cells (%): 65%
  Population Normal (%): 93%
  Population Pyknosed Nuclei (%): 11%
  Population Tubulin-Different-Phenotype (%): 31%
  Total Cell Count: 422
[2]
  Population Apoptotic (%): 50%
  Population Healthy Nuclei (%): 84%
  Population Mitochondria Different-Phenotype (%): 62%
  Population Mitotic Cells (%): 50%
  Population Pyknosed Nuclei (%): 8%
  Population Tubulin-Different-Phenotype (%): 20%
  Total Cell Count: 389
[3]
  Population Apoptotic (%): 43%
  Population Fragmented Nuclei (%): 5%
  Population Healthy Nuclei (%): 76%
  Population Hoechst High Intensity Objects (%): 7%
  Population Membrane Permeable-Phenotype (%): 0%
  Population Mitochondria Different-Phenotype (%): 45%
  Population Mitotic Cells (%): 56%
  Population Normal (%): 92%
  Population Pyknosed Nuclei (%): 18%
  Population Tubulin-Different-Phenotype (%): 35%
  Total Cell Count: 313
[4]
  Population Apoptotic (%): 51%
  Population Healthy Nuclei (%): 79%
  Population Mitochondria Different-Phenotype (%): 49%
  Population Mitotic Cells (%): 48%
  Population Pyknosed Nuclei (%): 15%
  Population Tubulin-Different-Phenotype (%): 26%
  Total Cell Count: 327
[5]
  Population Apoptotic (%): 27%
  Population Fragmented Nuclei (%): 9%
  Population Healthy Nuclei (%): 79%
  Population Hoechst High Intensity Objects (%): 4%
  Population Membrane Permeable-Phenotype (%): 0%
  Population Mitochondria Different-Phenotype (%): 28%
  Population Mitotic Cells (%): 72%
  Population Normal (%): 95%
  Population Pyknosed Nuclei (%): 10%
  Population Tubulin-Different-Phenotype (%): 26%
  Total Cell Count: 604
[6]
  Population Apoptotic (%): 31%
  Population Fragmented Nuclei (%): 7%
  Population Healthy Nuclei (%): 83%
  Population Hoechst High Intensity Objects (%): 7%
  Population Mitochondria Different-Phenotype (%): 52%
  Population Mitotic Cells (%): 68%
  Population Normal (%): 92%
  Population Pyknosed Nuclei (%): 8%
  Population Tubulin-Different-Phenotype (%): 21%
  Total Cell Count: 491
[7]
  Population Apoptotic (%): 33%
  Population Fragmented Nuclei (%): 8%
  Population Healthy Nuclei (%): 75%
  Population Hoechst High Intensity Objects (%): 5%
  Population Membrane Permeable-Phenotype (%): 0%
  Population Mitochondria Different-Phenotype (%): 34%
  Population Mitotic Cells (%): 66%
  Population Normal (%): 94%
  Population Pyknosed Nuclei (%): 16%
  Population Tubulin-Different-Phenotype (%): 31%
  Total Cell Count: 369
[8]
  Population Apoptotic (%): 39%
  Population Healthy Nuclei (%): 79%
  Population Hoechst High Intensity Objects (%): 6%
  Population Mitochondria Different-Phenotype (%): 40%
  Population Mitotic Cells (%): 60%
  Population Normal (%): 93%
  Population Pyknosed Nuclei (%): 12%
  Population Tubulin-Different-Phenotype (%): 20%
  Total Cell Count: 422
[9]
  Population Apoptotic (%): 23%
  Population Fragmented Nuclei (%): 13%
  Population Healthy Nuclei (%): 79%
  Population Hoechst High Intensity Objects (%): 2%
  Population Membrane Permeable-Phenotype (%): 1%
  Population Mitochondria Different-Phenotype (%): 16%
  Population Mitotic Cells (%): 76%
  Population Normal (%): 97%
  Population Pyknosed Nuclei (%): 7%
  Population Tubulin-Different-Phenotype (%): 14%
  Total Cell Count: 998
[10]
  Population Apoptotic (%): 19%
  Population Fragmented Nuclei (%): 14%
  Population Hoechst High Intensity Objects (%): 5%
  Population Membrane Permeable-Phenotype (%): 0%
  Population Mitochondria Different-Phenotype (%): 26%
  Population Mitotic Cells (%): 80%
  Population Normal (%): 94%
  Population Pyknosed Nuclei (%): 6%
  Population Tubulin-Different-Phenotype (%): 13%
  Total Cell Count: 673
[11]
  Population Apoptotic (%): 24%
  Population Fragmented Nuclei (%): 9%
  Population Healthy Nuclei (%): 79%
  Population Hoechst High Intensity Objects (%): 3%
  Population Membrane Permeable-Phenotype (%): 2%
  Population Mitochondria Different-Phenotype (%): 25%
  Population Mitotic Cells (%): 75%
  Population Normal (%): 96%
  Population Pyknosed Nuclei (%): 10%
  Population Tubulin-Different-Phenotype (%): 22%
  Total Cell Count: 479
[12]
  Population Apoptotic (%): 39%
  Population Fragmented Nuclei (%): 11%
  Population Healthy Nuclei (%): 82%
  Population Hoechst High Intensity Objects (%): 5%
  Population Mitochondria Different-Phenotype (%): 23%
  Population Mitotic Cells (%): 60%
  Population Normal (%): 94%
  Population Pyknosed Nuclei (%): 6%
  Population Tubulin-Different-Phenotype (%): 24%
  Total Cell Count: 555
